Among the data in ChEMBL document CHEMBL1141882, “Synthesis and biological testing of purine derivatives as potential ATP-competitive kinase inhibitors” (J Med Chem, 2005) are inhibition values, retold here.

The target of test [1] is Tyrosine-protein kinase Lck (Homo sapiens) (UniProt P06239). The test can be described thus: Inhibition of human lymphocyte protein tyrosine kinase Lck at 30 uM. Put shortly:
(§1)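 Kinase activity assayed with ATP at 100 µM, deliberately higher than usual assay ATP levels because the inhibitors are assumed ATP-competitive. Results are reported as percent inhibition of each kinase.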

The target in test [2] is Mitogen-activated protein kinase 1 (Homo sapiens) (UniProt P28482). The test can be described thus: Inhibition of human Mitogen-activated protein kinase 2 at 30 uM. Put shortly:
as §1

For test [3], the target named is cAMP-dependent protein kinase (PKA) (Homo sapiens) (UniProt P22694+P17612+P22612). The test can be described thus: Inhibition of human cAMP-dependent protein kinase (PKA). It is filed as protein assay. On the set-up: concentration or dose not given beside the values. The settings on record: concentration not given here.
For test [4], the target named is Glycogen synthase kinase-3 beta (Homo sapiens) (UniProt P49841). The test can be described thus: Inhibition of human Glycogen synthase kinase-3 beta at 30 uM. Put shortly:
as §1

The target in test [5] is Mitogen-activated protein kinase 14 (Homo sapiens) (UniProt Q16539). The test can be described thus: Inhibition of human stress-activated protein kinase-2 alpha (p38 MAP-kinase) at 30 uM. In outline:
as §1

The target in test [6] is Mitogen-activated protein kinase 1 (Homo sapiens) (UniProt P28482). Nature of the test: Inhibition of human Mitogen-activated protein kinase 1 at 30 uM.
The target in test [7] is Protein kinase C alpha type (Homo sapiens) (UniProt P17252). Nature of the test: Inhibition of human Protein kinase C alpha. Also noted: concentration or dose not given beside the values. The conditions noted are these: concentration not given here.
Test [8] concerns the target Dual specificity mitogen-activated protein kinase kinase 1 (Homo sapiens) (UniProt Q02750). Nature of the test: Inhibition of human Mitogen activated protein kinase kinase 1 (MEK1) at 30 uM. Put shortly:
as §1

For test [9], the target named is Ca2+/calmodulin-dependent protein kinase II (CaM kinase II) (Rattus norvegicus) (UniProt P11275+P08413+P15791+P11730). The test can be described thus: Inhibition of rat Calcium/calmodulin-dependent protein kinase type II at 30 uM. It is filed as protein assay. Put shortly:
as §1

Test [10] addresses RAC-alpha serine/threonine-protein kinase (Homo sapiens) (UniProt P31749). The test can be described thus: Inhibition of human Protein kinase B alpha at 30 uM. Put shortly:
as §1

The target of test [11] is RAF proto-oncogene serine/threonine-protein kinase (Homo sapiens) (UniProt P04049). Nature of the test: Inhibition of human RAF proto-oncogene serine/threonine-protein kinase at 30 uM. In outline: as §1
Test [12] has as its target Rho-associated protein kinase 2 (Homo sapiens) (UniProt O75116). Nature of the test: Inhibition of human Rho-dependent protein kinase-II at 30 uM.
In test [13] the target is Mitogen-activated protein kinase 10 (Rattus norvegicus) (UniProt P49187). The test can be described thus: Inhibition of rat c-Jun N-terminal kinase-3 at 30 uM. In outline:
as §1

In test [14] the target is Mitogen-activated protein kinase 8 (Homo sapiens) (UniProt P45983). Nature of the test: Inhibition of human c-Jun N-terminal kinase-1 alpha-1 at 30 uM. Put shortly: as §1
Test [15] deals with Mitogen-activated protein kinase 9 (Homo sapiens) (UniProt P45984). Nature of the test: Inhibition of human c-Jun N-terminal kinase-2 alpha-2 at 30 uM. Put shortly:
as §1

Sequence of Tyrosine-protein kinase Lck (Homo sapiens) (P06239 2-509 limits assumed): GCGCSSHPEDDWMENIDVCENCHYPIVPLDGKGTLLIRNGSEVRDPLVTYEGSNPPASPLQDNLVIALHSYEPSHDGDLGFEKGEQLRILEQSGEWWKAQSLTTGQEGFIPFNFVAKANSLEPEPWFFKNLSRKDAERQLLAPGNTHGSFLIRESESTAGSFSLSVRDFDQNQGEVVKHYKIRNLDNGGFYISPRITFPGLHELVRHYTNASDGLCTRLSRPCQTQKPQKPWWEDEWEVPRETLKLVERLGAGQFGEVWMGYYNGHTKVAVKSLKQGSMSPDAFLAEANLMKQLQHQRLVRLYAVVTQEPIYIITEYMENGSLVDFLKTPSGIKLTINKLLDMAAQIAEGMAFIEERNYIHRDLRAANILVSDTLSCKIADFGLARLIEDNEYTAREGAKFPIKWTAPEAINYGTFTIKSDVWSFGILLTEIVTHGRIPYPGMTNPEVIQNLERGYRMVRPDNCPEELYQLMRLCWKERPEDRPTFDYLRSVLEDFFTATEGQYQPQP
Sequence of RAF proto-oncogene serine/threonine-protein kinase (Homo sapiens) (P04049 whole entry): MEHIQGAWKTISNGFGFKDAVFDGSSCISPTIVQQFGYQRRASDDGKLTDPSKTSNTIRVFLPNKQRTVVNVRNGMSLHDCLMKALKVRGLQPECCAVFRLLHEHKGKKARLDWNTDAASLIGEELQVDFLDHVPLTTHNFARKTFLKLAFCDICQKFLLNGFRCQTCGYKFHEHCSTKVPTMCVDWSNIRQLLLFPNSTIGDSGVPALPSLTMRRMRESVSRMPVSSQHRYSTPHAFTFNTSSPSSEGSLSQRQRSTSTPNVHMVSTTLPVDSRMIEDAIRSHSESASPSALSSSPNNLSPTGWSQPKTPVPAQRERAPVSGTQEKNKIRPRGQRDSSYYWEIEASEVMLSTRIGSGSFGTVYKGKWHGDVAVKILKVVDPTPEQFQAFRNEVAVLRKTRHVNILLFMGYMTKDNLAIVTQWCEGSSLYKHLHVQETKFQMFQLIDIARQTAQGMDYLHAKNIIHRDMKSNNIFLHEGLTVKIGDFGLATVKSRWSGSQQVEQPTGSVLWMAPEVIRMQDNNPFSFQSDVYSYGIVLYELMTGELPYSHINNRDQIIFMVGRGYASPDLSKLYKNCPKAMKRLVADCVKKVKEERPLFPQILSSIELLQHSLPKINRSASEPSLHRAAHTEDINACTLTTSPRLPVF
Sequence of RAC-alpha serine/threonine-protein kinase (Homo sapiens) (P31749 whole entry): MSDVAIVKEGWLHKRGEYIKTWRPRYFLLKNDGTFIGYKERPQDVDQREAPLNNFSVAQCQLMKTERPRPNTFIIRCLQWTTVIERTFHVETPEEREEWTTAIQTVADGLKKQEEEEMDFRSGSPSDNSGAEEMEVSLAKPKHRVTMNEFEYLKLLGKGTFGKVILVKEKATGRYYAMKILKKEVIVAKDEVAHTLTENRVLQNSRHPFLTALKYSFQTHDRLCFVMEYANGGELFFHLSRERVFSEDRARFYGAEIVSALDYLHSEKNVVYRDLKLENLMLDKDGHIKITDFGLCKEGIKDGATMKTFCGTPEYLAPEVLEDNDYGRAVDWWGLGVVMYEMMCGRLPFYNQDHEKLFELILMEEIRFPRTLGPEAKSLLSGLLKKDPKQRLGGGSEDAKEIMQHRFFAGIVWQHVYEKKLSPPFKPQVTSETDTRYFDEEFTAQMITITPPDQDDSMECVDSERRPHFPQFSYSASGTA
Sequence of Glycogen synthase kinase-3 beta (Homo sapiens) (P49841 whole entry, looked up): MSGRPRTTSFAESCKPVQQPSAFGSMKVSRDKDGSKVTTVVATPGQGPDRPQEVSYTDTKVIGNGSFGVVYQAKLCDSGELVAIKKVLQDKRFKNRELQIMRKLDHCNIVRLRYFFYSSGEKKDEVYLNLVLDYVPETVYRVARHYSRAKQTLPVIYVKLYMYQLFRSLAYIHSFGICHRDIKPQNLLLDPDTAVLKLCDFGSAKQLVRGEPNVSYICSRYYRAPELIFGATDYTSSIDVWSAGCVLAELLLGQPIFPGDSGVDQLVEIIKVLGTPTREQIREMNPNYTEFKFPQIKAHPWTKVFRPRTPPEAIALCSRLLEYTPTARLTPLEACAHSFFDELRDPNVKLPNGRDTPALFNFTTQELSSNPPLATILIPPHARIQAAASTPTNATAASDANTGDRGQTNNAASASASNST
Sequence of Mitogen-activated protein kinase 10 (Rattus norvegicus) (P49187 whole entry): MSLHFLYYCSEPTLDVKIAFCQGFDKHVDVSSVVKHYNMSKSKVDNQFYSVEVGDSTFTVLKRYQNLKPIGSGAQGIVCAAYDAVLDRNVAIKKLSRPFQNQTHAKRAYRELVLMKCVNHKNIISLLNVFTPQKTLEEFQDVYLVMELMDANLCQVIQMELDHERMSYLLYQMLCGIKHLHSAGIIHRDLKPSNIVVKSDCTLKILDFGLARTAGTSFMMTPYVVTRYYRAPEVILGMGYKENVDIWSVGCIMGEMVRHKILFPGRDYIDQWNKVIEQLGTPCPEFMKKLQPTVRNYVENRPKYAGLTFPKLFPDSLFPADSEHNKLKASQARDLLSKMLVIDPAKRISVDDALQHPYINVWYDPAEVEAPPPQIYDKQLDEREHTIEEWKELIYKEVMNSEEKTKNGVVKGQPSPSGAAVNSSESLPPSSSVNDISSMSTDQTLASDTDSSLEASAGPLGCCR
Sequence of Rho-associated protein kinase 2 (Homo sapiens) (O75116 whole entry, looked up): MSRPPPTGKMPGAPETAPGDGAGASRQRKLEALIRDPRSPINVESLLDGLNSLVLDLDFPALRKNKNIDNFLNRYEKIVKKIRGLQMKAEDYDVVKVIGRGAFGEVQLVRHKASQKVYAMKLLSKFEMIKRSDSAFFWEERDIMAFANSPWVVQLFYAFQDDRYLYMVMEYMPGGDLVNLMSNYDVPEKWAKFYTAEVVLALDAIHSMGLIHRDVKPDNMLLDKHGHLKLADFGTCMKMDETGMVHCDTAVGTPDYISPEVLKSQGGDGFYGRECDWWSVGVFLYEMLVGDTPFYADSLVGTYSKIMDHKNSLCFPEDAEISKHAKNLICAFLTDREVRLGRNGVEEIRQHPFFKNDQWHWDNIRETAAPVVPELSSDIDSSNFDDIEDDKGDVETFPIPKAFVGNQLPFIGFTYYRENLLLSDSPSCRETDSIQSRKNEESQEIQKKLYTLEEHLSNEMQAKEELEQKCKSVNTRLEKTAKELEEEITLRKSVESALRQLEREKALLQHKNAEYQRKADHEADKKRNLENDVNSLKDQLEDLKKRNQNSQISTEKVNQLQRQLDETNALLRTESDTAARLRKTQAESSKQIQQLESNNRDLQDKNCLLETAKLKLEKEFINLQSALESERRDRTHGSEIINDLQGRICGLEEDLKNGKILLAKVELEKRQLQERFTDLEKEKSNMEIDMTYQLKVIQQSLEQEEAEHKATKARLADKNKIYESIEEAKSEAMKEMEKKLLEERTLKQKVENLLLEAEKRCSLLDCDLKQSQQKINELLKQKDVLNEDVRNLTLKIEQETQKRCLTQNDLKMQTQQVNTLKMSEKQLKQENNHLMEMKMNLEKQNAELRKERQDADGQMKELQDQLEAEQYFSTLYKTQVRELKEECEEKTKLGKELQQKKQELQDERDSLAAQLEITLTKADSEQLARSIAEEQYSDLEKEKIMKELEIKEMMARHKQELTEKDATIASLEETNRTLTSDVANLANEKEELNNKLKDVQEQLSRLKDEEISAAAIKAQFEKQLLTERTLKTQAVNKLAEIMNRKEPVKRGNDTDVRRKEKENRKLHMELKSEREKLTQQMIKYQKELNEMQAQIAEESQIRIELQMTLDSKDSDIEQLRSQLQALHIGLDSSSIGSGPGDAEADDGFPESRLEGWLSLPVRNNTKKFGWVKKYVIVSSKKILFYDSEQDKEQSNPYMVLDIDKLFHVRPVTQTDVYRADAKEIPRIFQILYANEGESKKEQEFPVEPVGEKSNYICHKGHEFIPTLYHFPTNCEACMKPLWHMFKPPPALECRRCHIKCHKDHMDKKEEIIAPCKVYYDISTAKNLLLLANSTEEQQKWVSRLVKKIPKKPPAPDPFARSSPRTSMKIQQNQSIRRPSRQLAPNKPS
Sequence of Dual specificity mitogen-activated protein kinase kinase 1 (Homo sapiens) (Q02750 whole entry): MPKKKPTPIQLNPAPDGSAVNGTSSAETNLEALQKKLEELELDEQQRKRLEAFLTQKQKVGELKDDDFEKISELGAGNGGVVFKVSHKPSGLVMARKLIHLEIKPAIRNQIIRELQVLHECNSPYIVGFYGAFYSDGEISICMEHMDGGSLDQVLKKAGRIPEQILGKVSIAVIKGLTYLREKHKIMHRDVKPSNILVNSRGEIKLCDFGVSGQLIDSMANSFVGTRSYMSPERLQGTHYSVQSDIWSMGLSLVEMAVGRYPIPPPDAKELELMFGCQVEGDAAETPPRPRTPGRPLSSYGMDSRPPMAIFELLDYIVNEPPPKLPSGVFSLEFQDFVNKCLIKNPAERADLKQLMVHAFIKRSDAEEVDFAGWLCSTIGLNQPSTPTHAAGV

As to `c1ccc(Nc2ncnc3[nH]cnc23)cc1`, the inhibition – broadly, the share of the control response that was lost under treatment – in [1] came to 39%; in [2], 33%; in [3], 32%; in test [4], 13%; in test [5] it was 34%; in [6] it was 22%. In addition, the inhibition worked out at 6% in test [7]; 19% in [8]; 0% in test [9]; 14% in [10]; 19% in test [11]; 48% in [12]. Also, the inhibition in test [13] worked out at 11%; in test [14], 0%; in [15] it was 0%.
With `Cn1cnc2c(-c3ccccc3)ncnc21`, the inhibition was determined as 21% in test [1]; 9% in test [2]; 7% in test [3]; 11% in test [4]; 16% in test [5]; 14% in [7]. The inhibition in [8] came to 9%; in test [9], 8%; in [10] it was 15%; in [11], 12%; in test [12], 8%; in test [13], 14%. In addition, the figures for the inhibition in test [14] and in [15] were 9% and 11%, respectively.
In the case of `CSc1ccc(-c2nc3c(Sc4ccccc4)ncnc3n2C)cc1`, the inhibition was found to be 0% in test [1]; 0% in test [2]; 0% in test [3]; 3% in test [4]; 11% in test [5]; 0% in test [7]. Further, the inhibition in test [8] was determined as 4%; in [9] it was 0%; in [10], 5%; in [11], 5%; in [12], 0%; in [13], 0%. Besides, the results for the inhibition in test [14] and in test [15] were 0% and 1%, respectively.
Consider `c1ccc(Sc2ncnc3[nH]cnc23)cc1`, for which the inhibition in [1] came to 5%; in [2] it was 13%; in test [3] it was 8%; in test [4] it was 1%; in [5], 54%; in test [7], 3%. The inhibition in [8] came to 0%; in test [9], 0%; in [10], 0%; in [11], 6%; in test [12] it was 33%; in test [13], 0%. Also, the inhibition in test [14] and in test [15] was 0% in each case.
As to `Cn1cnc2c(/C=C/c3ccccc3)ncnc21`, the inhibition came to 1% in test [1]; 0% in test [2]; 0% in test [3]; 0% in [4]; 12% in test [5]; 7% in test [7]. The inhibition in test [8] was determined as 0%; in [9] it was 4%; in test [10] it was 0%; in test [11] it was 8%; in [12], 0%; in test [13], 8%. Further, the inhibition in test [14] and in test [15] was 0% throughout.
In the case of `Fc1ccc(Nc2[nH]cnc3ncnc2-3)cc1`, the inhibition was 42% in test [1]; 48% in test [2]; 40% in [3]; 0% in test [4]; 30% in [5]; 17% in [7]. In addition, the inhibition is 34% in test [8]; 2% in [9]; 18% in [10]; 24% in [11]; 52% in test [12]; 10% in [13]. Further, the inhibition is 13% in [14] and 0% in test [15].
On to `Cn1c(-c2ccccc2)nc2c(Sc3ccc(F)cc3)ncnc21`, for which the inhibition in test [1] worked out at 20%; in test [2], 1%; in test [3], 3%; in test [4] it was 22%; in [5] it was 29%; in test [7], 17%. Also, the inhibition in [8] was found to be 7%; in test [9], 8%; in [10], 29%; in [11], 14%; in [12] it was 9%; in test [13], 16%. In addition, the inhibition in test [14] came to 2%; in [15] it was 0%.
